Results published in ChEMBL document CHEMBL1153547, “Rifampin inhibits prostaglandin E2 production and arachidonic acid release in human alveolar epithelial cells” (Antimicrob Agents Chemother, 2007).
Activity calls are given as the source filed them. The calls are words filed in the database; no cut-off is given here.

Tests used:
A549 [1] = assay: Immunomodulatory effect in human A549 cells assessed as reduction in IL-1-beta-induced [3H]arachidonic acid release at 50 ug/ml measured after 2 hrs of IL1-beta challenge by liquid scintillation counting; assay type: functional; parameters: scale not given: the % may be the effect or the level left
Method in brief: (§1)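 A549 cells (2 x 10^6 per 3-cm plate), grown 24 h, labeled 4 h with [3H]AA at 0.5 µCi/ml in serum-free medium, then washed five times. Incubated in serum-free medium with 1 mg/ml BSA plus IL-1ß (1 ng/ml) ± rifampin, or rifampin alone, or medium alone, for 4 h unless another time is stated. Supernatant counted by liquid scintillation. Release given as % of incorporated label. Inhibition = 100 x [(IL-1ß – medium) – (IL-1ß+rif – rif alone)]/(IL-1ß – medium).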

A549 [2] = assay: Immunomodulatory effect in human A549 cells assessed as inhibition of Ca2+ ionophore A23187 stimulated-[3H]arachidonic acid release measured after 2 hrs of A23187 challenge by liquid scintillation counting; assay type: functional
A549 [3] = assay: Immunomodulatory effect in human A549 cells assessed as reduction in IL-1-beta-induced [3H]arachidonic acid release measured after 4 hrs of IL1-beta challenge by liquid scintillation counting; assay type: functional, cell-based; method in brief: as §1
A549 [4] = assay: Cytotoxicity against human A549 cells assessed as cell viability by neutral red uptake assay; assay type: cell-based
Method in brief: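 A549 cells in 96-well plates, after treatment, given neutral red at 0.05% final in fresh medium for 1 h. Cells washed with cold PBS containing Ca2+ and Mg2+, then dye extracted with Sorenson's citrate buffer-ethanol. Absorbance read at 540 nm. Viability taken as the absorbance ratio of treated to untreated cells.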

A549 [5] = assay: Immunomodulatory effect in human A549 cells assessed as reduction in IL-1-beta-induced PGE2 formation at 100 ug/ml after 48 hrs by enzyme immunoassay; assay type: functional, cell-based
Method in brief: (§2)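 A549 cells seeded at 1.5 x 10^5/well and grown 24 h, then held overnight in serum- and antibiotic-free medium. Cells exposed to IL-1ß (1 ng/ml) with or without rifampin (10 to 100 µg/ml) in fresh medium for 48 h, with DMSO vehicle at most 0.1%. Cleared supernatants stored at –70°C. PGE2 measured by enzyme immunoassay, triplicate wells.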

A549 [6] = assay: Immunomodulatory effect in human A549 cells assessed as reduction in basal release of [3H]arachidonic acid at 50 ug/ml up to 19 hrs by liquid scintillation counting; assay type: functional; parameters: scale not given: the % may be the effect or the level left
Method in brief: (§3)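 A549 cells prelabeled 4 h with [3H]AA at 0.5 µCi/ml, washed, then kept in serum-free medium with 1 mg/ml BSA, alone or with rifampin, with sampling at set times. Supernatant radioactivity counted by liquid scintillation and given as % of incorporated label. Incorporation estimated by subtracting supernatant counts after labeling from the radioactivity added. Two independent experiments, n = 5 per group.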

A549 [7] = assay: Immunomodulatory effect in human A549 cells assessed as inhibition of Ca2+ ionophore A23187 stimulated-[3H]arachidonic acid release measured after 4 hrs of A23187 challenge by liquid scintillation counting; assay type: functional
A549 [8] = assay: Immunomodulatory effect in human A549 cells assessed as reduction in IL-1-beta-induced [3H]arachidonic acid release at 50 ug/ml measured after 6 hrs of IL1-beta challenge by liquid scintillation counting; assay type: functional; parameters: scale not given: the % may be the effect or the level left; method in brief: as §1
A549 [9] = assay: Immunomodulatory effect in human A549 cells assessed as reduction in IL-1-beta-induced [3H]arachidonic acid release at 10 to 100 ug/ml measured after 4 hrs of IL1-beta challenge by liquid scintillation counting; assay type: functional, cell-based; method in brief: as §1
A549 [10] = assay: Immunomodulatory effect in human A549 cells assessed as reduction in IL-1-beta-induced [3H]arachidonic acid release at 50 ug/ml measured after 19 hrs of IL1-beta challenge by liquid scintillation counting; assay type: functional; parameters: scale not given: the % may be the effect or the level left; method in brief: as §1
A549 [11] = assay: Immunomodulatory effect in human A549 cells assessed as reduction in spontaneous release of [3H]arachidonic acid by liquid scintillation counting; assay type: functional, cell-based; method in brief: as §3
A549 [12] = assay: Immunomodulatory effect in human A549 cells assessed as reduction in basal release of [3H]arachidonic acid at 50 ug/ml up to 2 hrs by liquid scintillation counting; assay type: functional; parameters: scale not given: the % may be the effect or the level left; method in brief: as §3
A549 [13] = assay: Immunomodulatory effect in human A549 cells assessed as reduction in IL-1-beta-induced PGE2 formation at 25 ug/ml after 48 hrs by enzyme immunoassay; assay type: functional; parameters: scale not given: the % may be the effect or the level left; method in brief: as §2
[14] = Drug level in serum at 600 mg; assay type: ADME, cell-free
A549 [15] = assay: Inhibition of IL-1-beta-induced COX2 expression in human A549 cells at 50 ug/ml measured after 24 hrs of IL1-beta challenge by Western blot analysis; assay type: functional, cell-based
Method in brief: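 A549 cells (2 x 10^6 per 3-cm dish) grown 24 h, then 24 h in serum- and antibiotic-free medium. Treated with IL-1ß (1 ng/ml) ± rifampin (50 µg/ml) for 24 h, then lysed in SDS buffer and denatured at 95°C. Blocked in 5% milk/TBST, then rabbit anti-COX-2 (1:1,000) overnight at 4°C. HRP secondary used and detected by ECL, with β-actin as comparator and densitometry.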

A549 [16] = assay: Immunomodulatory effect in human A549 cells assessed as reduction in IL-1-beta-induced PGE2 formation at 50 ug/ml after 48 hrs by enzyme immunoassay; assay type: functional; parameters: scale not given: the % may be the effect or the level left; method in brief: as §2
A549 [17] = assay: Immunomodulatory effect in human A549 cells assessed as inhibition of Ca2+ ionophore A23187 stimulated-[3H]arachidonic acid release measured after 45 mins of A23187 challenge by liquid scintillation counting; assay type: functional, cell-based

Drug uptake [14]: 10 µg/mL
Compound: CO[C@H]1/C=C/O[C@@]2(C)Oc3c(C)c(O)c4c(O)c(c(/C=N/N5CCN(C)CC5)c(O)c4c3C2=O)NC(=O)/C(C)=C\C=C\[C@H](C)[C@H](O)[C@@H](C)[C@@H](O)[C@@H](C)[C@H](OC(C)=O)[C@@H]1C [RIFAMPIN]
Activity (A549 [1]): 53%
inhibition (INH) (A549 [2]): 5.5%
Activity (A549 [3]): Dose-dependent effect
Activity (A549 [4]): Non-toxic
Activity (A549 [5]): Dose-dependent effect
Activity (A549 [6]): 34%
inhibition (INH) (A549 [7]): 8.3%
Activity (A549 [8]): 79%
Activity (A549 [9]): Active
Activity (A549 [10]): 95%
Activity (A549 [11]): Dose-dependent effect
Activity (A549 [12]): 47%
Activity (A549 [13]): 45%
inhibition (A549 [15]): inactive
Activity (A549 [16]): 59%
inhibition (A549 [17]): inactive
